Here are results for 16 compounds from PubChem BioAssay.

Assay [1] in a line: Her2 expression decrease, cell viability multiplex – SKBR3 breast tumor cells, AlphaScreen, ATP viability, primary screen (AID 461;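 active = Her2 level under about 52% in both replicate screens, with viability over 70% of control, limit read from the data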;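 as to Her2 level: lower value means less Her2 protein in the cells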;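 as to viability: percent of carrier control wells set as 100% viability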). Conditions: SKBR3 Her2 protein level, 18-24 h, measured here: SKBR3 viability, ATP luminescence, at 10 µM. In general terms: Alpha assays give light when donor and acceptor beads are brought close together.
Assay [2] has as its target Receptor tyrosine-protein kinase erbB-2 (Homo sapiens) (UniProt P04626). The description is as above. Conditions: 18-24 h, at 10 µM, stronger effect = lower value.
Assay [3] in a line: reduced viability of SK-BR-3 breast cancer cells – cell-based, 24 h, human, pilot screen (AID 572;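 active = viability at or below 10% of carrier control in both of two separate runs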;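 also: compound exposure lasted between 18 and 24 h rather than exactly 24 h; 100% = carrier-treated control wells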). Particulars: SK-BR-3 viability, CellTiter-Glo luminescence, at 10 µM, stronger effect = lower value. For orientation: ATP-based viability assays read luminescence as a measure of living cells.
Assay [4] is described as follows: HUVEC growth inhibition – cell-based, human, primary screen (AID 575;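 active = viability at or below 30% in both replicate assays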;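 also: 100% = median of untreated cell wells with 0.1% DMSO on each plate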). Conditions: HUVEC proliferation, CellTiter-Glo luminescence, 72 h; at 10 µM; stronger effect = lower value. The procedure, abridged: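 Assay system: Primary human umbilical vein endothelial cells | Quantity: 1250 cells per well | Medium: Supplemented EBM, 2% fetal bovine serum | Detection: CellTiter-Glo luminescence measuring cellular ATP | Read-out: % viability vs DMSO wells | Plate: Collagen-coated 384-well format | Times: 72 h exposure, 37 °C, 5% CO2, 30 min RT equilibration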

Assay [5] in a line: H69AR cell proliferation blockers – human, duplicate replicates, primary screen (AID 580).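 Also: 100% = mean luminescence of untreated wells and 0% = no signal.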 Particulars: H69AR lung tumor cells viability, ATP luminescence, 72 h; at 10 µM; stronger effect = lower value.
Assay [6] can be described thus: MRP1 drug-resistance reversers in H69AR cells – cell-based, doxorubicin co-treatment, pilot screen (AID 601;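 active = viability loss from added drug above about 55%, and viability with drug at most 40%, in both replicates, limit read from the data, passing the limit was not always enough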). Particulars: CellTiter-Glo, 72 h, at 10 µM; for differential viability (reversal): stronger effect = higher value.
Assay [7] is described as follows: yeast transport mutant growth inhibition pilot in 384-well plates, post-Golgi transport modulator project (AID 636; in the data active = inhibition above about 31%). Particulars: absorbance 615 nm, about 18 h, stronger effect = higher value.
Assay [8] is described as follows: growth suppression of yeast trafficking mutant, preliminary HTS, modulators of trafficking downstream of Golgi apparatus project, 1536-format plate, OD 615 nm (AID 637; in the data active = inhibition above about 30%). Particulars: yeast transport mutant growth, absorbance 615 nm, 18 h; stronger effect = higher value.
Where [9] appears, read: H69AR cells + 2 uM doxorubicin, measured here: viability with 2 uM doxorubicin, stronger effect = lower value.
Setting [10] is: H69AR cells, compound alone cytotoxicity.

Structures are written as SMILES. Calls of active or inactive are those of the source.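 The calls were made as follows, unless noted: active = viability at or under a set limit in both replicates, limit being median viability minus 3 SD (cut at about 48% in these data, passing the limit was not always enough); inconclusive = at or under the limit in just one replicate; inactive = at or above the limit in both replicates.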

Chain of Receptor tyrosine-protein kinase erbB-2 (Homo sapiens) (P04626 whole entry, looked up): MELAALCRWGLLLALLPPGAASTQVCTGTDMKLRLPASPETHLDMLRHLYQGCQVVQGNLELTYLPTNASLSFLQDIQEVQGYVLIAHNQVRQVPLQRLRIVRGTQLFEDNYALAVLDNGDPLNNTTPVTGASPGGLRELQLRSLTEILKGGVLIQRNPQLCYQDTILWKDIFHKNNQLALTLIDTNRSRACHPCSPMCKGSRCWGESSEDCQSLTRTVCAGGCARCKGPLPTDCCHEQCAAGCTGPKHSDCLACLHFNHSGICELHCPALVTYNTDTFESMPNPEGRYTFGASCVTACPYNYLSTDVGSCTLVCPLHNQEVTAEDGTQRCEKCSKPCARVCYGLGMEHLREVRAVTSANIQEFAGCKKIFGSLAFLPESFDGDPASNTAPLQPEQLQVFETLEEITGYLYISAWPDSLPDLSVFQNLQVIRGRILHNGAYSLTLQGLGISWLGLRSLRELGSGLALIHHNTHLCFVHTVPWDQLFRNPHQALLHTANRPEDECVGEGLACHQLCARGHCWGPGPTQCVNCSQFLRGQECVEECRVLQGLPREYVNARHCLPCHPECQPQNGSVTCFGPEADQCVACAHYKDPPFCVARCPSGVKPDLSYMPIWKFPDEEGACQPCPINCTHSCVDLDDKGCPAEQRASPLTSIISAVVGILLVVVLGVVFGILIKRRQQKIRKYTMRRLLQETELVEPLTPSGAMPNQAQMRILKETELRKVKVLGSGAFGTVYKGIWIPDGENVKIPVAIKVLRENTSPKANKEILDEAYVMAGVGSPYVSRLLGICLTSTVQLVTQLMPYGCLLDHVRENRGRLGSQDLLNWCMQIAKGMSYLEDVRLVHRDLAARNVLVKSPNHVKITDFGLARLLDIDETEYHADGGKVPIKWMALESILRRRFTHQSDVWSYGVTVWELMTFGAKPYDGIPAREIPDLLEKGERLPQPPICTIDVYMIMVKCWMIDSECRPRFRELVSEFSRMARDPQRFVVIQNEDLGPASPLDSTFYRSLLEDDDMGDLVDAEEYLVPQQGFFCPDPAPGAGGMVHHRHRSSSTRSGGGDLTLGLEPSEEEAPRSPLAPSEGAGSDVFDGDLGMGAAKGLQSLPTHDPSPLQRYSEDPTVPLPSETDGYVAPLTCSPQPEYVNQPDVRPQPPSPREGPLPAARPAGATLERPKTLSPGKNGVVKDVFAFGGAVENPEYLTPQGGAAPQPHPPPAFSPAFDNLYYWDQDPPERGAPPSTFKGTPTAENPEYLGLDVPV

As usually defined, the viability is a read-out of living cells in per cent, often relative to untreated cells. Usually inhibition stands for the drop in the measured response relative to a control, in per cent. With `Cc1ccsc1C(C(=O)NC1CCCCC1)N(C(=O)Cc1cccs1)C1CC1` (stereo not given), the viability in assay [1] is 97.5%; in assay [3], 97.5% (inactive); in assay [4], 89.2% (inactive); in assay [5] it was 86.4% (inactive); in assay [6] (setting [9]), 77.1%; in assay [6] (setting [10]) it was 86.4%. In addition, the Her2 level in assay [2] is 125% (inactive). In addition, the differential viability (reversal) in assay [6] (H69AR cells + 2 uM doxorubicin) is 9.3% (inactive). Also, the inhibition in assay [7] is -4.87% (inactive); in assay [8] it was -4% (inactive).

Turning to `O/N=C/c1ccc(OCC(O)COc2ccc(/C=N/O)cc2)cc1`, the viability in assay [1] is 89.5%; in assay [3] it was 89.5% (inactive); in assay [4], 75.9% (inactive); in assay [5], 90.1% (inactive); in assay [6] (setting [9]) it was 91.3%; in assay [6] (setting [10]), 90.1%. The Her2 level in assay [2] was 112% (inactive). Besides, in assay [6] (H69AR cells + 2 uM doxorubicin), the differential viability (reversal) is -1.19% (inactive). In addition, the inhibition in assay [7] is -1.54% (inactive); in assay [8], 4.83% (inactive).

For the compound `Cc1ccc2nsnc2c1S(=O)(=O)N(Cc1cc2cccc(C)c2[nH]c1=O)CC1CCCO1` (stereo not given), the viability in assay [1] was 81.5%; in assay [3], 81.5% (inactive); in assay [4] it was 82.3% (inactive); in assay [5], 21.4% (active); in assay [6] (setting [9]), 21.4%; in assay [6] (setting [10]), 21.4%. Also, the Her2 level in assay [2] is 89% (inactive). Besides, in assay [6] (H69AR cells + 2 uM doxorubicin), the differential viability (reversal) is 0% (inactive). Also, the inhibition is -5.6% (inactive) in assay [7] and -0.66% (inactive) in assay [8].

Consider `Cc1nc(NCc2ccco2)c2oc3ccccc3c2n1`, for which the viability is 114% in assay [1]; 114% (inactive) in assay [3]; 100% (inactive) in assay [4]; 80.6% (inactive) in assay [5]; 81.8% in assay [6] (setting [9]); 80.6% in assay [6] (setting [10]). Further, the Her2 level in assay [2] is 87% (inactive). Also, the differential viability (reversal) in assay [6] (H69AR cells + 2 uM doxorubicin) was -1.13% (inactive). Also, the results for the inhibition in assay [7] and in assay [8] were -6.4% (inactive) and 4.44% (inactive), respectively.

Take `Cc1oc2c(CN3CCOCC3)c(O)ccc2c(=O)c1-c1ccc(Br)cc1`: the viability in assay [1] was 85%; in assay [3], 85% (inactive); in assay [4] it was 91.8% (inactive); in assay [5], 90.4% (inactive); in assay [6] (setting [9]), 86%; in assay [6] (setting [10]), 90.4%. In addition, the Her2 level in assay [2] was 114% (inactive). Also, the differential viability (reversal) in assay [6] (H69AR cells + 2 uM doxorubicin) is 4.38% (inactive). Also, the values for the inhibition in assay [7] and in assay [8] were -0.91% (inactive) and -2.67% (inactive), respectively.

As for `Cc1cccc2cc(CN(CCN3CCCC3)C(=O)NC3CCCCC3)c(=O)[nH]c12`, the viability was 83% in assay [1]; 83% (inactive) in assay [3]; 76.5% (inactive) in assay [4]; 91% (inactive) in assay [5]; 92% in assay [6] (setting [9]); 91% in assay [6] (setting [10]). The Her2 level in assay [2] was 78.5% (inactive). In addition, the differential viability (reversal) in assay [6] (H69AR cells + 2 uM doxorubicin) is -1.06% (inactive). In addition, the inhibition in assay [7] was -6.08% (inactive); in assay [8], -0.16% (inactive).

For the compound `CCOc1ccccc1NC(=O)NC1CCN(CC(=O)Nc2ccc3c(c2)OCCO3)CC1`, the viability in assay [1] is 119%; in assay [3], 119% (inactive); in assay [4] it was 73.9% (inactive); in assay [5] it was 86.8% (inactive); in assay [6] (setting [9]) it was 94.3%; in assay [6] (setting [10]) it was 86.8%. The Her2 level in assay [2] was 97% (inactive). The differential viability (reversal) in assay [6] (H69AR cells + 2 uM doxorubicin) is -7.47% (inactive). Besides, the values for the inhibition in assay [7] and in assay [8] were -0.39% (inactive) and 7.54% (inactive), respectively.

In the case of `CCC(c1nnnn1C(C)(C)C)N1CCN(C2CCCC2)CC1` (stereo not given), the viability in assay [1] was 98.5%; in assay [3] it was 98.5% (inactive); in assay [4], 103% (inactive); in assay [5], 107% (inactive); in assay [6] (setting [9]), 89.3%; in assay [6] (setting [10]), 107%. In assay [2], the Her2 level was 114% (inactive). Further, the differential viability (reversal) in assay [6] (H69AR cells + 2 uM doxorubicin) was 17.5% (inactive). Also, the inhibition in assay [7] was 1.2% (inactive); in assay [8] it was 4.59% (inactive).

Take `O=C(NCCCn1ccnc1)c1cnn2c1NC(c1ccccc1)CC2C(F)(F)F` (stereo not given): the viability is 93.5% in assay [1]; 93.5% (inactive) in assay [3]; 88.5% (inactive) in assay [4]; 105% (inactive) in assay [5]; 103% in assay [6] (setting [9]); 105% in assay [6] (setting [10]). The Her2 level in assay [2] is 139% (inactive). In assay [6] (H69AR cells + 2 uM doxorubicin), the differential viability (reversal) was 1.64% (inactive). Also, the inhibition is -0.26% (inactive) in assay [7] and -15% (inactive) in assay [8].

As for `Nc1nonc1N1CCCCC1`, the viability in assay [1] was 85.5%; in assay [3], 85.5% (inactive); in assay [4], 106% (inactive); in assay [5], 99.1% (inactive); in assay [6] (setting [9]) it was 87.6%; in assay [6] (setting [10]), 99.1%. For the same compound, the Her2 level in assay [2] was 152% (inactive). In addition, the differential viability (reversal) in assay [6] (H69AR cells + 2 uM doxorubicin) was 11.5% (inactive). The inhibition in assay [7] was -3.51% (inactive); in assay [8], -7.33% (inactive).

On to `CCSc1oc(-c2cccs2)nc1S(=O)(=O)c1ccccc1`, for which the viability in assay [1] is 93.5%; in assay [3], 93.5% (inactive); in assay [4] it was 59.9% (inactive); in assay [5], 82% (inactive); in assay [6] (setting [9]), 76.3%; in assay [6] (setting [10]) it was 82%. Besides, the Her2 level in assay [2] was 104% (inactive). Besides, in assay [6] (H69AR cells + 2 uM doxorubicin), the differential viability (reversal) is 5.72% (inactive). Further, the results for the inhibition in assay [7] and in assay [8] were -5.33% (inactive) and 1.83% (inactive), respectively.

Consider `CCN(CC)CCCN1C(=O)C(=O)/C(=C(/O)c2ccccc2)C1c1ccccn1` (stereo not given), for which the viability in assay [1] is 96.5%; in assay [3], 96.5% (inactive); in assay [4] it was 111% (inactive); in assay [5], 96% (inactive); in assay [6] (setting [9]), 89.7%; in assay [6] (setting [10]) it was 96%. Further, the Her2 level in assay [2] was 100% (inactive). Also, the differential viability (reversal) in assay [6] (H69AR cells + 2 uM doxorubicin) is 6.26% (inactive). Further, the results for the inhibition in assay [7] and in assay [8] were -1.35% (inactive) and -4.92% (inactive), respectively.

For `Cc1ccc(-n2ncc(C(=O)N3CCc4ccccc4C3)c2NC(=O)c2ccco2)cc1C`, the viability is 94% in assay [1]; 94% (inactive) in assay [3]; 83.6% (inactive) in assay [4]; 86.1% (inactive) in assay [5]; 89.9% in assay [6] (setting [9]); 86.1% in assay [6] (setting [10]). In addition, the Her2 level in assay [2] is 92% (inactive). For the same compound, the differential viability (reversal) in assay [6] (H69AR cells + 2 uM doxorubicin) is -3.83% (inactive). Also, the inhibition in assay [7] is -0.13% (inactive); in assay [8] it was -3.44% (inactive).

For `O=C(CCN1CCc2ccccc2C1)Nc1ccc2c(c1)OCO2`, the viability in assay [1] is 88.5%; in assay [3] it was 88.5% (inactive); in assay [4] it was 84.4% (inactive); in assay [5], 87.1% (inactive); in assay [6] (setting [9]), 105%; in assay [6] (setting [10]) it was 87.1%. The Her2 level in assay [2] was 94% (inactive). In assay [6] (H69AR cells + 2 uM doxorubicin), the differential viability (reversal) was -18.3% (inactive). The inhibition in assay [7] is -4.4% (inactive); in assay [8], 0.81% (inactive).

With `COC(=O)Nc1sc2c(c1C(=O)N1CCOCC1)CCC(C)C2` (stereo not given), the viability is 89.5% in assay [1]; 89.5% (inactive) in assay [3]; 79.7% (inactive) in assay [4]; 93.9% (inactive) in assay [5]; 95.6% in assay [6] (setting [9]); 93.9% in assay [6] (setting [10]). Moreover, the Her2 level in assay [2] was 88.5% (inactive). Also, in assay [6] (H69AR cells + 2 uM doxorubicin), the differential viability (reversal) is -1.66% (inactive). Also, the inhibition in assay [7] was -2.89% (inactive); in assay [8], 26% (inactive).

For `C#CC(CO)N(CCN(Cc1ccccc1)C(C#C)CO)Cc1ccccc1` (stereo not given), the viability is 107% in assay [1]; 107% (inactive) in assay [3]; 79.4% (inactive) in assay [4]; 90.3% (inactive) in assay [5]; 81.3% in assay [6] (setting [9]); 90.3% in assay [6] (setting [10]). Moreover, the Her2 level in assay [2] was 85% (inactive). The differential viability (reversal) in assay [6] (H69AR cells + 2 uM doxorubicin) is 9.04% (inactive). Further, the inhibition is -7.16% (inactive) in assay [7] and 1.5% (inactive) in assay [8].
